Reference: ChEMBL document CHEMBL5724801, “EUbOPEN Chemogenomics Library - Multiplex” (2024)
“And” between values parts separate entries of the source, which are not always exact repeats. Identical values can stand only once.

Test system: HEK-293T
Assay: Multiplex assay against HEK293T
Assay type: toxicity, cell-based
Conditions: human
In short: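 Cells stained live at seeding with Hoechst33342, BioTracker Green Microtubule Cytoskeleton Dye, MitoTracker Red and Annexin V Alexa Fluor 680 were imaged on a CQ1 microscope at 37°C and 5% CO2 after compound addition. Their classification by CellPathfinder machine-learning gating ran from Hoechst high-intensity objects versus normal cells, to healthy, pyknosed or fragmented nuclei among normal cells, to mitotic or apoptotic among pyknosed cells. Tubulin, mitochondrial-mass and membrane-permeability phenotypes are per cents of healthy-nucleus cells.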

[1] = 12 h, 1 µM, compound concentration 1 uM
[2] = 12 h, 10 µM, compound concentration 10 uM
[3] = 24 h, 1 µM, compound concentration 1 uM
[4] = 24 h, 10 µM, compound concentration 10 uM
[5] = 48 h, 1 µM, compound concentration 1 uM
[6] = 48 h, 10 µM, compound concentration 10 uM

Cc1cc(C)cc(C(=O)NOCCCCCC(=O)NO)c1
Population Apoptotic (%) [1]: 7.89% and 11.48%
Population Fragmented Nuclei (%) [1]: 1.15% and 1.27%
Population Healthy Nuclei (%) [1]: 55.3% and 21.02%
Population Hoechst High Intensity Objects (%) [1]: 0% and 0.63%
Population Membrane Permeable-Phenotype (%) [1]: 0% and 9.09%
Population Mitochondria Different-Phenotype (%) [1]: 25.91% and 12.12%
Population Mitotic Cells (%) [1]: 92.11% and 88.52%
Population Normal (%) [1]: 100% and 99.37%
Population Pyknosed Nuclei (%) [1]: 43.55% and 77.71%
Population Tubulin-Different-Phenotype (%) [1]: 7.25% and 18.18%
Total Cell Count [1]: 349 and 158
Population Apoptotic (%) [2]: 9.87% and 7.69%
Population Fragmented Nuclei (%) [2]: 3.28% and 1.65%
Population Healthy Nuclei (%) [2]: 51.34% and 26.92%
Population Hoechst High Intensity Objects (%) [2]: 0.3% and 0%
Population Membrane Permeable-Phenotype (%) [2]: 1.16% and 0%
Population Mitochondria Different-Phenotype (%) [2]: 29.65% and 12.24%
Population Mitotic Cells (%) [2]: 90.13% and 92.31%
Population Normal (%) [2]: 99.7% and 100%
Population Pyknosed Nuclei (%) [2]: 45.37% and 71.43%
Total Cell Count [2]: 336 and 182
Population Apoptotic (%) [3]: 32.32% and 20.49%
Population Fragmented Nuclei (%) [3]: 0.99% and 2.29%
Population Healthy Nuclei (%) [3]: 74.57% and 28%
Population Hoechst High Intensity Objects (%) [3]: 0.25% and 0.57%
Population Membrane Permeable-Phenotype (%) [3]: 1.66% and 0%
Population Mitochondria Different-Phenotype (%) [3]: 25.5% and 16.33%
Population Mitotic Cells (%) [3]: 67.68% and 79.51%
Population Normal (%) [3]: 99.75% and 99.43%
Population Pyknosed Nuclei (%) [3]: 24.44% and 69.71%
Population Tubulin-Different-Phenotype (%) [3]: 17.88% and 30.61%
Total Cell Count [3]: 406 and 176
Population Apoptotic (%) [4]: 24.32% and 10.53%
Population Fragmented Nuclei (%) [4]: 3.75% and 3.33%
Population Healthy Nuclei (%) [4]: 73.12% and 33.33%
Population Hoechst High Intensity Objects (%) [4]: 0%
Population Membrane Permeable-Phenotype (%) [4]: 0% and 1.67%
Population Mitotic Cells (%) [4]: 75.68% and 89.47%
Population Normal (%) [4]: 100%
Population Pyknosed Nuclei (%) [4]: 23.12% and 63.33%
Population Tubulin-Different-Phenotype (%) [4]: 4.27% and 1.67%
Total Cell Count [4]: 320 and 180
Population Apoptotic (%) [5]: 23.33% and 32.22%
Population Fragmented Nuclei (%) [5]: 5.26% and 1.12%
Population Healthy Nuclei (%) [5]: 76.52% and 48.6%
Population Hoechst High Intensity Objects (%) [5]: 1% and 0%
Population Membrane Permeable-Phenotype (%) [5]: 1.59% and 2.3%
Population Mitochondria Different-Phenotype (%) [5]: 50.26% and 32.18%
Population Mitotic Cells (%) [5]: 76.67% and 67.78%
Population Normal (%) [5]: 99% and 100%
Population Pyknosed Nuclei (%) [5]: 18.22% and 50.28%
Total Cell Count [5]: 499 and 179
Population Apoptotic (%) [6]: 30.43% and 28%
Population Fragmented Nuclei (%) [6]: 3.91% and 6.29%
Population Healthy Nuclei (%) [6]: 63.35% and 36.57%
Population Hoechst High Intensity Objects (%) [6]: 0.35% and 0.57%
Population Membrane Permeable-Phenotype (%) [6]: 3.37% and 0%
Population Mitotic Cells (%) [6]: 69.57% and 72%
Population Normal (%) [6]: 99.65% and 99.43%
Population Pyknosed Nuclei (%) [6]: 32.74% and 57.14%
Population Tubulin-Different-Phenotype (%) [6]: 7.87% and 17.19%
Total Cell Count [6]: 282 and 176

COC[C@@H](CC(C)C)NC1=N/C(=C\c2ccc3ncsc3c2)C(=O)N1C
Population Apoptotic (%) [1]: 13.64% and 37.5%
Population Fragmented Nuclei (%) [1]: 6.45% and 8%
Population Healthy Nuclei (%) [1]: 58.06% and 23.43%
Population Hoechst High Intensity Objects (%) [1]: 0.8% and 0%
Population Membrane Permeable-Phenotype (%) [1]: 0.69% and 2.44%
Population Mitotic Cells (%) [1]: 86.36% and 62.5%
Population Normal (%) [1]: 99.2% and 100%
Population Pyknosed Nuclei (%) [1]: 35.48% and 68.57%
Population Tubulin-Different-Phenotype (%) [1]: 6.94% and 14.63%
Total Cell Count [1]: 250 and 175
Population Apoptotic (%) [2]: 25.51% and 35.09%
Population Fragmented Nuclei (%) [2]: 88.19% and 92.28%
Population Healthy Nuclei (%) [2]: 3.54% and 1.77%
Population Hoechst High Intensity Objects (%) [2]: 4.51% and 10.38%
Population Membrane Permeable-Phenotype (%) [2]: 0% and 5.88%
Population Mitochondria Different-Phenotype (%) [2]: 0%
Population Mitotic Cells (%) [2]: 74.49% and 64.91%
Population Normal (%) [2]: 95.49% and 89.62%
Population Pyknosed Nuclei (%) [2]: 8.27% and 5.95%
Population Tubulin-Different-Phenotype (%) [2]: 16.67% and 5.88%
Total Cell Count [2]: 1241 and 1069
Population Apoptotic (%) [3]: 46.3% and 34.07%
Population Fragmented Nuclei (%) [3]: 6.23% and 6.63%
Population Healthy Nuclei (%) [3]: 76.07% and 38.55%
Population Hoechst High Intensity Objects (%) [3]: 2.87% and 1.19%
Population Membrane Permeable-Phenotype (%) [3]: 0.43% and 1.56%
Population Mitochondria Different-Phenotype (%) [3]: 19.83% and 7.81%
Population Mitotic Cells (%) [3]: 53.7% and 65.93%
Population Normal (%) [3]: 97.13% and 98.81%
Population Tubulin-Different-Phenotype (%) [3]: 19.4% and 12.5%
Total Cell Count [3]: 314 and 168
Population Apoptotic (%) [4]: 41.88% and 34.04%
Population Fragmented Nuclei (%) [4]: 84.82% and 94.42%
Population Healthy Nuclei (%) [4]: 4.67% and 1.42%
Population Hoechst High Intensity Objects (%) [4]: 5.28% and 8.58%
Population Membrane Permeable-Phenotype (%) [4]: 9.62% and 0%
Population Mitochondria Different-Phenotype (%) [4]: 5.77% and 0%
Population Mitotic Cells (%) [4]: 58.12% and 65.96%
Population Normal (%) [4]: 94.72% and 91.42%
Population Pyknosed Nuclei (%) [4]: 10.51% and 4.16%
Population Tubulin-Different-Phenotype (%) [4]: 15.38% and 0%
Total Cell Count [4]: 1175 and 1236
Population Apoptotic (%) [5]: 43.33% and 39.58%
Population Fragmented Nuclei (%) [5]: 10.02% and 10.37%
Population Healthy Nuclei (%) [5]: 83.97% and 54.07%
Population Hoechst High Intensity Objects (%) [5]: 2.16% and 8.16%
Population Membrane Permeable-Phenotype (%) [5]: 3.34% and 1.37%
Population Mitochondria Different-Phenotype (%) [5]: 36.28% and 26.03%
Population Mitotic Cells (%) [5]: 56.67% and 60.42%
Population Normal (%) [5]: 97.84% and 91.84%
Population Fragmented Nuclei (%) [6]: 90.84% and 92.95%
Population Healthy Nuclei (%) [6]: 2.22% and 3.18%
Population Hoechst High Intensity Objects (%) [6]: 6.5% and 11.42%
Population Membrane Permeable-Phenotype (%) [6]: 6.67% and 0%
Population Mitochondria Different-Phenotype (%) [6]: 23.33% and 0%
Population Normal (%) [6]: 93.5% and 88.58%
Population Pyknosed Nuclei (%) [6]: 6.95% and 3.87%
Population Tubulin-Different-Phenotype (%) [6]: 10% and 2.38%
Total Cell Count [6]: 1447 and 1489
